Measurements taken from ChEMBL document CHEMBL6120993, “Cardenolides in Asclepias syriaca Seeds: Exploring the Legacy of Tadeus Reichstein” (J Nat Prod, 2025).

What was measured:
[1] = Inhibition of porcine sodium/potassium-ATPase incubated for 20 mins by Spectrophotometric analysis; design: species or system Sus scrofa domesticus
Summary of the method: (§1)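 Enzyme was porcine cerebral cortex Na+/K+-ATPase or dissected Oncopeltus fasciatus neural tissue. Six-point 1/10 series (5 × 10⁻³ to 5 × 10⁻⁸ M, in 20% DMSO/H2O) was diluted 1:5 into Tris-buffered ATP, NaCl, KCl, MgCl2 and enzyme, then held 20 min at 37 °C with shaking. SDS stop; Taussky–Shorr phosphate read at 700 nm. KCl-free background contained 10 mM ouabain. Technical triplicates; ouabain reference; 4-parameter logistic mixed model gave IC50.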

[2] = Inhibition of seed bug sodium/potassium-ATPase incubated for 20 mins by Spectrophotometric analysis; design: species or system Oncopeltus fasciatus; summary of the method: as §1

| SMILES | IC50 [1] [µM] | IC50 [2] [µM] |
| --- | --- | --- |
| C[C@@H]1C[C@@H](O[C@@H]2O[C@H](CO)[C@@H](O)[C@H](O)[C@H]2O)[C@]2(O)O[C@@H]3C[C@@]4(C)[C@@H](C[C@@H]5O[C@]56[C@@H]4[C@H](O)[C@H](O)[C@]4(C)[C@@H](C5=CC(=O)OC5)CC[C@@]46O)C[C@H]3O[C@@H]2O1 | 2.2 | 1960 |
| C[C@H]1O[C@@H](O[C@H]2CC[C@@]3(C)[C@@H](CC[C@@H]4[C@@H]3C[C@@H](O)[C@]3(C)[C@@H](C5=CC(=O)OC5)CC[C@]43O)C2)[C@H](O)[C@H](O)[C@@H]1O[C@@H]1O[C@H](CO)[C@@H](O)[C@H](O)[C@H]1O | 1.1 | 220 |
| C[C@H]1O[C@@H](O[C@H]2CC[C@@]3(C)[C@H](C2)C[C@@H]2O[C@]24[C@@H]3CC[C@]2(C)[C@@H](C3=CC(=O)OC3)CC[C@]42O)[C@H](O)[C@H](O)[C@@H]1O[C@@H]1O[C@H](CO)[C@@H](O)[C@H](O)[C@H]1O | 1.1 | 830 |
| C[C@H]1O[C@@H](O[C@H]2CC[C@@]3(C)[C@H](C2)C[C@@H]2O[C@]24[C@@H]3C[C@@H](O)[C@]2(C)[C@@H](C3=CC(=O)OC3)CC[C@@]24O)[C@H](O)[C@H](O)[C@@H]1O[C@@H]1O[C@H](CO)[C@@H](O)[C@H](O)[C@H]1O | 1.4 | 1040 |
| C[C@@H]1C[C@@H](O[C@@H]2O[C@H](CO)[C@@H](O)[C@H](O)[C@H]2O)[C@]2(O)O[C@@H]3C[C@@]4(C)[C@@H](C[C@@H]5O[C@]56[C@@H]4[C@H](O)C(=O)[C@]4(C)[C@@H](C5=CC(=O)OC5)CC[C@]64O)C[C@H]3O[C@@H]2O1 | 0.9 | 640 |
| C[C@@H]1C[C@@]2(N=CCS2)[C@]2(O)O[C@@H]3C[C@@]4(C)[C@@H](C[C@@H]5O[C@]56[C@@H]4[C@H](O)C(=O)[C@]4(C)[C@@H](C5=CC(=O)OC5)CC[C@]64O)C[C@H]3O[C@@H]2O1 | 0.9 | 220 |
| C[C@H]1O[C@@H](O[C@H]2CC[C@@]3(C)[C@H](C2)C[C@@H]2O[C@]24[C@@H]3C[C@@H](O)[C@]2(C)[C@@H](C3=CC(=O)OC3)CC[C@@]24O)[C@H](O)[C@H](O)[C@@H]1O | 1.4 | 1080 |
| C[C@@H]1O[C@@H](O[C@H]2C[C@@H](O)[C@]3(CO)[C@H]4[C@H](O)C[C@]5(C)[C@@H](C6=CC(=O)OC6)CC[C@]5(O)[C@@H]4CC[C@]3(O)C2)[C@H](O)[C@H](O)[C@H]1O [OUABAIN] | 0.7 | 2100 |
